Source: ChEMBL document CHEMBL1149362, “Diphenyl phosphonate inhibitors for the urokinase-type plasminogen activator: optimization of the P4 position” (J Med Chem, 2006)

How the values were obtained:
[1] = molecular target: Tissue-type plasminogen activator (Homo sapiens, UniProt P00750); test: Inhibition of recombinant tPA
Procedure, shortened: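 Recombinant tPA, approx. 5 mU, in Tris pH 8.3, is preincubated with inhibitor for 15 min at 37 °C. S-2288 is then added at 1.25 mM (Km 1 mM). Absorbance change is read at 405 nm, in duplicate, and IC50 comes from a four-parameter logistic fit.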

[2] = molecular target: Coagulation factor X (Bos taurus) (UniProt P00743); test: (§1) Inhibition of bovine F10a at 250 uM
Prothrombin = Prothrombin (Homo sapiens, UniProt P00734); test: Inhibition of human thrombin
Procedure, shortened: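 Thrombin from human plasma, approx. 5 mU, in Tris pH 8.3, with a 15-min 37 °C inhibitor preincubation. […] Initial rate is read at 405 nm, duplicates, and IC50 is obtained by four-parameter logistic fitting.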

[3] = molecular target: T1, Urokinase-type plasminogen activator (Homo sapiens, UniProt P00749); test: Inhibition of human uPA
[4] = Inhibition of bovine trypsin; set-up: species or system Bos taurus
Procedure, shortened: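 Bovine trypsin, approx. 5 mU, is preincubated with inhibitor for 15 min at 37 °C. BAPNA substrate is then added at 425 µM (Km 1 mM) in Tris pH 8.2. The pNA release rate is read at 405 nm, duplicate wells, and IC50 comes from a four-parameter logistic fit.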

Homo sapiens [5] = organism: Homo sapiens; test: Selectivity index, IC50 for human plasmin/IC50 for human uPA
[6] = molecular target: Thrombin and urokinase-type plasminogen activator (Homo sapiens) (UniProt P00734+P00749); test: Selectivity index, IC50 for human thrombin/IC50 for human uPA; format: protein assay
Plasminogen = Plasminogen (Homo sapiens, UniProt P00747); test: Inhibition of human plasmin
Procedure, shortened: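 Plasmin from human plasma, approx. 5 mU, in Tris pH 7.4, with a 15-min 37 °C inhibitor preincubation. […] Initial rate is read at 405 nm, in duplicate, and IC50 is obtained by four-parameter logistic fitting.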

Homo sapiens [7] = organism: Homo sapiens; test: Selectivity index, IC50 for recombinant tPA/IC50 for human uPA
[8] = Selectivity index, IC50 for bovine trypsin/IC50 for human uPA
[9] = Selectivity index, IC50 for bovine F10a/IC50 for human uPA
Coagulation factor X [10] = molecular target: T2, Coagulation factor X (Bos taurus, UniProt P00743); test: Inhibition of bovine F10a
Coagulation factor X [11] = molecular target: T2, Coagulation factor X; test: as §1
[12] = molecular target: T1, Urokinase-type plasminogen activator; test: Inhibition of mouse uPA; details: target entry is the homologue from another species
[13] = Selectivity for mouse uPA over tPA
[14] = Selectivity for mouse uPA over plasmin
[15] = molecular target: Coagulation factor X (Bos taurus) (UniProt P00743); test: Inhibition of bovine F10a at 125 uM

Chain of Plasminogen (P00747 97-580 limits assumed): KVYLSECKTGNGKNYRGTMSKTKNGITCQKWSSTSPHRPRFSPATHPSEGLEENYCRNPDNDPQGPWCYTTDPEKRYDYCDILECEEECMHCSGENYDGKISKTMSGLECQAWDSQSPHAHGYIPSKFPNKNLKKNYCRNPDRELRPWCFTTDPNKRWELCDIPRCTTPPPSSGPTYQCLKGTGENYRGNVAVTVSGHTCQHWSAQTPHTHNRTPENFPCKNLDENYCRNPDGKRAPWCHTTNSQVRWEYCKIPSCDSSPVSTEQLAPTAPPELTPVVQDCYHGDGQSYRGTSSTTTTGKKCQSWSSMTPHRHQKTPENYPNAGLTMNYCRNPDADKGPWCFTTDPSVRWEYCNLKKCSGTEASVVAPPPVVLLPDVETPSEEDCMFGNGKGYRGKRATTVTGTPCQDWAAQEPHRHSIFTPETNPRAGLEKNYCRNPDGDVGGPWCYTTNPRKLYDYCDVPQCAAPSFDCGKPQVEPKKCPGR
Chain of Plasminogen (P00747 581-810 limits assumed): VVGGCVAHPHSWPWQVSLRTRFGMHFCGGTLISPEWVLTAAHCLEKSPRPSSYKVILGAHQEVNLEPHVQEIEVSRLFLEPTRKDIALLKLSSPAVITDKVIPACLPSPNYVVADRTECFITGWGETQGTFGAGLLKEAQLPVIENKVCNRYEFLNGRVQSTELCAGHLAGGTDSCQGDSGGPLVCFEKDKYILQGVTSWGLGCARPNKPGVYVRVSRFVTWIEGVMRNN
T2 sequence (P00743 41-180 limits assumed): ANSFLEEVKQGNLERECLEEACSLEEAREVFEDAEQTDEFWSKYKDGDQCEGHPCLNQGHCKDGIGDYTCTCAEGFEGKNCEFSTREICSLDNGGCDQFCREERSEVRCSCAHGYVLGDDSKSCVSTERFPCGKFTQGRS
T2 sequence (P00743 234-492 limits assumed): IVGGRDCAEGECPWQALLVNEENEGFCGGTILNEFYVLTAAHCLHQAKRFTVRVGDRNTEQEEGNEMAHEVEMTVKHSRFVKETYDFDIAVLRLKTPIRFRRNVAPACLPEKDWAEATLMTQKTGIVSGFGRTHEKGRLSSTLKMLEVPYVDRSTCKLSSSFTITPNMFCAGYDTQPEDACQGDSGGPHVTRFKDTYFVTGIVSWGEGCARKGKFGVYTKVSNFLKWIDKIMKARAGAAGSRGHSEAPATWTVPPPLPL
Chain of Coagulation factor X (Bos taurus) (P00743 41-180 limits assumed): as the sequence (P00743 41-180 limits assumed) above
Chain of Coagulation factor X (Bos taurus) (P00743 234-492 limits assumed): as the sequence (P00743 234-492 limits assumed) above
Chain of Tissue-type plasminogen activator (P00750 whole entry): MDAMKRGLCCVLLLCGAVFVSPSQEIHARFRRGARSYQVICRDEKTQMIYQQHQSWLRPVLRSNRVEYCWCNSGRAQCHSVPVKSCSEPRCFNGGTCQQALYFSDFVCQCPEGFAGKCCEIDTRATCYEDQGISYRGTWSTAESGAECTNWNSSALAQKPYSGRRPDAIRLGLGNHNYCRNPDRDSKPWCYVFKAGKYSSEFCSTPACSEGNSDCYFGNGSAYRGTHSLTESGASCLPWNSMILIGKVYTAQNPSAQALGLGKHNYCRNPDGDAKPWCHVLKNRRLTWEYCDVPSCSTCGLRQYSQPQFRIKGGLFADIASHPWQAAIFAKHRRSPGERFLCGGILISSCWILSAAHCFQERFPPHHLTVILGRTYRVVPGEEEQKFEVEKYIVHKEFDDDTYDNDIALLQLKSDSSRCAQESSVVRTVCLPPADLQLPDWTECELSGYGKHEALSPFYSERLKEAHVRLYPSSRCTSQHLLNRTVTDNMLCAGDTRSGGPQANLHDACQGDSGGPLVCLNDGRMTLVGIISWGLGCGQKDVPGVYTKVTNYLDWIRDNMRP

Row | Structure (SMILES) | IC50 [1] [nM] | inhibition [2] [%] | IC50 (Prothrombin) [nM] | IC50 [3] [nM] | IC50 [4] [nM] | Selectivity index (Homo sapiens [5]) | Selectivity index [6] | IC50 (Plasminogen) [nM] | Selectivity index (Homo sapiens [7]) | Selectivity index [8] | Selectivity index [9] | IC50 (Coagulation factor X [10]) [nM] | IC50 (Coagulation factor X [11]) [nM] | IC50 [12] [nM] | Selectivity ratio [13] | Selectivity ratio [14] | inhibition [15] [%]
1 | Cc1cccc(C)c1C(=O)N[C@H](CO)C(=O)N[C@@H](C)C(=O)NC(Cc1ccc(NC(=N)N)cc1)P(=O)(Oc1ccccc1)Oc1ccccc1 (stereo partly specified) | 3600 | 62 | 6300 | 6 | 220 | 700 | 1000 | 4200 | 600 | 40 | – | – | – | – | – | – | –
2 | Cc1cccc(C(=O)N[C@H](CO)C(=O)N[C@@H](C)C(=O)NC(Cc2ccc(NC(=N)N)cc2)P(=O)(Oc2ccccc2)Oc2ccccc2)c1 (stereo partly specified) | – | 56 | – | – | 160 | 1800 | 7700 | – | 4000 | 40 | – | – | – | – | – | – | –
3 | C[C@H](NC(=O)[C@@H](CO)NC(=O)OCc1ccccc1)C(=O)NC(CCCN=C(N)N)P(=O)(Oc1ccccc1)Oc1ccccc1 (stereo partly specified) | – | – | – | – | – | 300 | 8 | – | 40 | – | 1100 | – | – | – | – | – | –
4 | C[C@H](NC(=O)[C@@H](CO)NS(=O)(=O)c1ccc(C#N)cc1)C(=O)NC(Cc1ccc(NC(=N)N)cc1)P(=O)(Oc1ccccc1)Oc1ccccc1 (stereo partly specified) | – | 53 | – | – | 440 | 145 | 1200 | – | 1100 | 70 | – | – | – | – | – | – | –
5 | C[C@H](NC(=O)[C@@H](CO)NS(=O)(=O)c1ccc(Br)cc1)C(=O)NC(Cc1ccc(NC(=N)N)cc1)P(=O)(Oc1ccccc1)Oc1ccccc1 (stereo partly specified) | 3700 | – | 2980 | 6.6 | 240 | 136 | 451 | 900 | 560 | 36 | 9000 | 58000 | – | – | – | – | –
6 | C[C@H](NC(=O)[C@@H](CO)NC(=O)C1C2CC3CC(C2)CC1C3)C(=O)NC(Cc1ccc(NC(=N)N)cc1)P(=O)(Oc1ccccc1)Oc1ccccc1 (stereo partly specified) | 8600 | 62 | 6000 | 8 | 160 | 600 | 750 | 5000 | 1000 | 20 | – | – | – | – | – | – | –
7 | C[C@H](NC(=O)[C@@H](CO)NS(=O)(=O)c1cccs1)C(=O)NC(Cc1ccc(N=C(N)N)cc1)P(=O)(Oc1ccccc1)Oc1ccccc1 (stereo partly specified) | 3400 | – | 4300 | 1.5 | – | – | – | 1540 | – | – | – | – | – | – | – | – | –
8 | C[C@H](NC(=O)[C@@H](CO)NC(=O)c1cccs1)C(=O)NC(Cc1ccc(NC(=N)N)cc1)P(=O)(Oc1ccccc1)Oc1ccccc1 (stereo partly specified) | – | – | – | – | – | 1400 | 5000 | – | 1900 | 40 | – | – | – | – | – | – | –
9 | C[C@H](NC(=O)[C@@H](CO)NS(=O)(=O)c1cccs1)C(=O)NC(Cc1ccc(NC(=N)N)cc1)P(=O)(Oc1ccccc1)Oc1ccccc1 (stereo partly specified) | – | 68 | – | – | 98 | 1000 | 2800 | – | 2300 | 65 | – | – | – | – | – | – | –
10 | C[C@H](NC(=O)[C@@H](CO)NC(=O)c1cccs1)C(=O)NC(Cc1ccc(N=C(N)N)cc1)P(=O)(Oc1ccccc1)Oc1ccccc1 (stereo partly specified) | 13000 | – | 35000 | 6.9 | – | – | – | 10000 | – | – | – | – | 250000 | – | – | – | –
11 | C[C@H](NC(=O)[C@@H](CO)NS(=O)(=O)c1cccc2ccccc12)C(=O)NC(Cc1ccc(NC(=N)N)cc1)P(=O)(Oc1ccccc1)Oc1ccccc1 (stereo partly specified) | – | – | – | – | 280 | 155 | 1000 | – | 760 | 50 | 16600 | – | – | – | – | – | –
12 | Cc1ccc(C(=O)N[C@H](CO)C(=O)N[C@@H](C)C(=O)NC(Cc2ccc(NC(=N)N)cc2)P(=O)(Oc2ccccc2)Oc2ccccc2)cc1 (stereo partly specified) | 16000 | 53 | 67000 | 7 | 160 | 700 | 9600 | 5000 | 2300 | 23 | – | – | – | – | – | – | –
13 | Cc1ccccc1C(=O)N[C@H](CO)C(=O)N[C@@H](C)C(=O)NC(Cc1ccc(NC(=N)N)cc1)P(=O)(Oc1ccccc1)Oc1ccccc1 (stereo partly specified) | 5500 | 57 | 15900 | 5 | 140 | 1400 | 3200 | 7200 | 1100 | 30 | – | – | – | – | – | – | –
14 | Cc1cccc(C(=O)N[C@H](CO)C(=O)N[C@@H](C)C(=O)NC(Cc2ccc(N=C(N)N)cc2)P(=O)(Oc2ccccc2)Oc2ccccc2)c1 (stereo partly specified) | 18000 | – | 34000 | 4.4 | – | – | – | 8000 | – | – | – | – | – | – | – | – | –
15 | C[C@H](NC(=O)[C@@H](CO)NS(=O)(=O)Cc1ccccc1)C(=O)NC(Cc1ccc(NC(=N)N)cc1)P(=O)(Oc1ccccc1)Oc1ccccc1 (stereo partly specified) | 280 | – | 770 | 3.5 | 310 | 11 | 220 | 37 | 80 | 90 | 9400 | 33000 | – | – | – | – | –
16 | C[C@H](NC(=O)[C@@H](CO)NC(=O)c1ccccc1)C(=O)NC(Cc1ccc(NC(=N)N)cc1)P(=O)(Oc1ccccc1)Oc1ccccc1 (stereo partly specified) | – | 45 | – | – | 400 | 3000 | 5400 | – | 3000 | 80 | – | – | – | – | – | – | –
17 | C[C@H](NC(=O)[C@@H](CO)NC(=O)OCc1ccccc1)C(=O)NC(Cc1ccc(N=C(N)N)cc1)P(=O)(Oc1ccccc1)Oc1ccccc1 (stereo partly specified) | 4600 | – | 20000 | 4.3 | – | – | – | 2000 | – | – | – | – | – | – | – | – | –
18 | C[C@H](NC(=O)[C@@H](CO)NS(=O)(=O)c1ccc(C#N)cc1)C(=O)NC(Cc1ccc(N=C(N)N)cc1)P(=O)(Oc1ccccc1)Oc1ccccc1 (stereo partly specified) | 6600 | – | 7500 | 6.2 | – | – | – | 900 | – | – | – | – | – | – | – | – | –
19 | C[C@H](NC(=O)[C@@H](CO)NC(=O)c1ccccc1)C(=O)NC(Cc1ccc(N=C(N)N)cc1)P(=O)(Oc1ccccc1)Oc1ccccc1 (stereo partly specified) | 15000 | – | 22000 | 5 | – | – | – | 15000 | – | – | – | – | – | – | – | – | –
20 | CC(=O)Nc1ccc(OP(=O)(Oc2ccc(NC(C)=O)cc2)C(Cc2ccc(N=C(N)N)cc2)NC(=O)[C@H](C)NC(=O)[C@@H](CO)NC(=O)OCc2ccccc2)cc1 (stereo partly specified) | 6400 | – | 1500 | 6.7 | – | – | – | 900 | – | – | – | – | – | 410 | – | – | –
21 | C[C@H](NC(=O)[C@@H](CO)NC(=O)OCc1ccccc1)C(=O)NC(CCCNC(=N)N)P(=O)(Oc1ccccc1)Oc1ccccc1 (stereo partly specified) | – | – | – | – | – | – | – | – | – | – | – | 65000 | – | – | – | – | –
22 | C[C@H](NC(=O)[C@@H](CO)NS(=O)(=O)c1cccc2ccccc12)C(=O)NC(Cc1ccc(N=C(N)N)cc1)P(=O)(Oc1ccccc1)Oc1ccccc1 (stereo partly specified) | 4400 | – | 6000 | 5.8 | – | – | – | 990 | – | – | – | 96000 | – | – | – | – | –
23 | C[C@H](NC(=O)[C@@H](CO)NS(=O)(=O)c1ccccc1)C(=O)NC(Cc1ccc(NC(=N)N)cc1)P(=O)(Oc1ccccc1)Oc1ccccc1 (stereo partly specified) | 3100 | 64 | 4900 | 2.6 | 160 | 740 | 1900 | 1900 | 1200 | 60 | – | – | – | – | – | – | –
24 | CC(=O)Nc1ccc(OP(=O)(Oc2ccc(NC(C)=O)cc2)C(Cc2ccc(NC(=N)N)cc2)NC(=O)[C@H](C)NC(=O)[C@@H](CO)NC(=O)OCc2ccccc2)cc1 (stereo partly specified) | – | 58 | – | – | 200 | 130 | 200 | – | 1000 | 30 | – | – | – | – | 5 | 5 | –
25 | COc1ccc(S(=O)(=O)N[C@H](CO)C(=O)N[C@@H](C)C(=O)NC(Cc2ccc(NC(=N)N)cc2)P(=O)(Oc2ccccc2)Oc2ccccc2)cc1 (stereo partly specified) | 4300 | – | 1670 | 5.8 | 360 | 293 | 288 | 1700 | 740 | 60 | 19000 | 100000 | – | – | – | – | –
26 | C[C@H](NC(=O)[C@@H](CO)NC(=O)OCc1ccccc1)C(=O)NC(Cc1ccc(NC(=N)N)cc1)P(=O)(Oc1ccccc1)Oc1ccccc1 (stereo partly specified) | – | – | – | – | 300 | 470 | 4700 | – | 1000 | 70 | – | – | – | – | – | – | 43
